Bioassay records as filed in PubChem.
PG9 Ab binder = PG9 antibody binding by small molecule; AID 624416; TR-FRET gp120-PG9 antibody binding; inhibition, % at 6.7 µM; 360,000 tested, 0.43% active; in the data active = inhibition above about 8.5%
NR2E3 ag-1 = agonists of human NR2E3 nuclear receptor; 360,000 tested, 0.35% active; CHO-S Gal4-NCOR/VP16-NR2E3 two-hybrid, luciferase; inhibition of corepressor binding, % at 3.98 µM; Q9Y5X4;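 active = inhibition above the mean of all tested compounds plus 3 SD, cut at about 70% in these data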;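 also: higher means lower luciferase signal from less NR2E3 corepressor binding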
Target sequence (Q9Y5X4 whole entry, looked up, the tested form may be a part): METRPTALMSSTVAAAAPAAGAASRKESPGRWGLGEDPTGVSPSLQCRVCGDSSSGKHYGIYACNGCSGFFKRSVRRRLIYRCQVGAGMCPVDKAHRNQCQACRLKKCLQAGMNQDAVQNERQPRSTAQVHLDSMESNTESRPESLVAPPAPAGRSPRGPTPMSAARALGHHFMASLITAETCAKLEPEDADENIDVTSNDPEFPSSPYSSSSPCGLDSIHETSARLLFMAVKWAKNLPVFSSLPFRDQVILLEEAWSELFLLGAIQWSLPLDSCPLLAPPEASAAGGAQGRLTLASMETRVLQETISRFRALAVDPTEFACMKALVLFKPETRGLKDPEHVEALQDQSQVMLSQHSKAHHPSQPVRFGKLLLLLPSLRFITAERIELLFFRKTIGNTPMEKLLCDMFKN
NR2E3 ag-2 = NR2E3 (human) agonism. Q9Y5X4. GST-NR2E3/biotin-RetCOR TR-FRET, 1536-well. inhibition of corepressor binding, % at 4.78 µM. 320,000 tested, 0.12% active. AID 2300;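 active = percent inhibition above the cutoff of mean plus 3 SD of all tested compounds, set per screening campaign, cut at about 20% in these data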
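Material – GST-tagged NR2E3 plus biotinylated RetCOR corepressor · Quantity – NR2E3 fusion 1.35 nM · Times – 5 h incubation at 4 °C · Medium – pH 7.5 Tris-based buffer · Technique – TR-FRET, Eu(K)-anti-GST donor, streptavidin-D2 acceptor, ex 340, em 617/671 nm · Benchmarks – high control biotin, low control 0.6% DMSO · Format – 1536-well plates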
VLA-4 inh = inhibition in a human VLA-4 binding assay. AID 2557. VLA-4 expressing cells, ligand binding flow cytometry. P13612. 330,000 tested, 0.2% active. inhibition, % (about 7 µM as worked out from the volumes in the protocol); in the data active = inhibition above about 50%
Rev-erbA mod = modulators of human Rev-erb alpha DNA binding | activity, % at 10 µM | 370,000 tested, 0.79% active | P20393 | Rev-erbα–FITC-DNA binding, fluorescence polarization, 90 min;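 active = activity above about 14%, limit read from the data; passing the limit was not always enough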
VLA-4 allo CP = human VLA-4 allosteric modulation in cherry picked compounds; shares compounds with VLA-4 inh; U937 cells, HUTS-21 LIBS mAb binding, flow cytometry; LDV ligand present at threefold Kd; inhibition, % at 6.7 µM; 1,300 tested, 2% active; AID 2813; in the data active = inhibition above about 40%
A number is an active result; n = inactive; x = not tested or not shown; ! = not confirmed by another sample. Compounds with a hit are over-represented: about 1.6% of the library has one in this group of screens.

SMILES	PG9 Ab binder	NR2E3 ag-1	NR2E3 ag-2	VLA-4 inh	Rev-erbA mod	VLA-4 allo CP
COc1cc(NC(=O)N2CCNC2=O)cc(C(=O)Nc2cccc(C(F)(F)F)c2)c1	n	n	n	n	n	n
COc1ccc(OC[C@@H](O)CN2CCC(C(O)(c3ccccc3)c3ccccc3)CC2)cc1	x	x	x	x	n	x
Cc1ccc2c([N+](=O)[O-])cccc2n1	n	n	n	n	n	x
C=CCN1[C@H](C)COc2cccc(F)c2S1(=O)=O	x	x	x	x	n	x
COc1ccc(C)cc1S(=O)(=O)N1CCN(C)CC1c1ccccc1 (centres undefined)	n	n	n	n	n	x
CCOc1ccccc1C1CC(=O)Nc2cc(OC)c(OC)c(OC)c21 (centres undefined)	n	n	n	n	n	n
O=C(CSc1nnc(Cc2cc(=O)[nH]c(=O)[nH]2)n1-c1ccccc1)N1CCCCC1	n	n	n	n	n	n
Cc1ccc2c([N+](=O)[O-])c(C)ccc2n1	n	n	n	51.1	n	n
O=c1cc(-c2ccccc2Cl)oc2c(NS(=O)(=O)c3ccccc3C(F)(F)F)ccc(O)c12	n	n	n	n	n	x
CCn1cc(C(=O)Nc2ccc(Oc3cccnc3)cc2)c2ccccc21	n	x	x	x	n	x
COC(=O)C[C@@H]1CC[C@H]2[C@H](COc3ccc(NC(=O)c4ccc(OC)cc4)cc3C(=O)N2C)O1	x	x	x	x	n	x
CCOc1ncnc2c1[nH]c1ccccc12	n	n	n	n	n	n
Cc1ccc(NC(=S)NNC(=O)CSc2nnc(-c3ccc(C)cc3)n2C2CCCCC2)cc1	x	x	x	x	n	x
COc1ccccc1N(CC(=O)Nc1cccnc1)S(=O)(=O)c1ccccc1	n	n	n	n	n	x
Cc1oc2c(c1C(=O)Nc1cccc3ccccc13)CCCC2	n	n	n	n	n	x
O=C(CNS(=O)(=O)c1ccc(Br)cc1)OCc1cc(=O)n2cc(Br)ccc2n1	n	x	n	n	n	n
CCN(CC)C(=O)C1CCCN(C(=O)c2cc(COc3ccc4ncccc4c3)on2)C1 (centres undefined)	n	n	n	n	n	x
CCCOc1ccc(N2C(=O)CC(N(Cc3ccc(S(N)(=O)=O)cc3)C(=O)CC)C2=O)cc1 (centres undefined)	n	n	n	n	n	n
C=CCCCCCCCCC(=O)N1CCN(c2cc3c(cc2F)c(=O)c(C(=O)O)cn3CC)CC1	n	n	n	n	n	x
CCOC(=O)/C(=C\c1ccc(OC(F)F)cc1)C1=Nn2c(nnc2-c2ccc(Cl)cc2)SC1	x	n	n	60	x	51
Cc1ccc(/C=C(\C#N)C(=O)NC(C)C)o1	n	n	n	n	n	x
CCc1cccc(C)c1NC(=O)C1CCN(C(=O)c2ccc([N+](=O)[O-])cc2)CC1	n	n	n	56	n	n
C[C@@H]1C[C@H]2O[C@@H]2/C=C\C=C\C(=O)Cc2cc(O)cc(O)c2C(=O)O1	x	x	x	x	n	x
CCN(CC)S(=O)(=O)c1cccc(C(=O)OCC(=O)Nc2ccccc2OC(F)F)c1	n	n	n	n	n	n
COc1ccc(-c2cc(C(=O)N3CCN(c4cccc(C)c4C)CC3)c3ccccc3n2)cc1OC	x	n	n	n	x	n
SMILES	PG9 Ab binder	NR2E3 ag-1	NR2E3 ag-2	VLA-4 inh	Rev-erbA mod	VLA-4 allo CP
COc1ccc(NC(=O)C2CCN(C(=O)c3ccccc3)CC2)c(OC)c1	n	n	n	n	n	n
CCOc1ccc(S(=O)(=O)Nc2ccccc2C(=O)N(C)C2CCN(C)CC2)cc1	n	n	n	49.7	n	n
CC(=O)N[C@@H](CCC(N)=O)C(=O)O	x	x	x	x	n	x
CCCCCCCCNC(=O)/C(C#N)=C/c1ccc(SC)cc1	n	n	n	n	n	n
O=C(CSCc1cccc(Br)c1)N=Nc1c(O)[nH]c2ccccc12	n	n	n	57	n	n
O=c1[nH]cnc2c1ccn2C1OC(CO)C(O)C1O (centres undefined)	n	n	x	x	n	x
CC(=O)c1cc(-c2ccccc2-c2ccccc2)c(=O)n2c1CCC2	x	x	x	x	n	x
Cn1c(=N)n(CC(O)c2cccc3ccccc23)c2ccccc21 (centres undefined)	n	n	n	51	n	n
CCOC(=O)c1sc(Nc2nc(C)cc(C)n2)nc1C	n	n	n	n	n	x
C[C@H]1/C=C/CC(=O)N[C@@H](c2ccccc2)[C@@H](C)/C=C/CC(=O)N[C@H]1c1ccccc1	x	x	x	x	n	x
C=CCn1c(SCC(=O)Nc2c(C)n(C)n(-c3ccccc3)c2=O)nc2ccccc2c1=O	n	n	n	52	n	n
Cc1ccc(S(=O)(=O)N2[C@@H](c3ccc4c(c3)OCO4)C(C(=O)O)=C[C@H]2C(C)(C)C)cc1	n	n	x	n	n	x
Nc1ncnc2nc[nH]c12	n	n	n	58!	n	n
CCOc1cnn(-c2ccccc2)c(=O)c1Cl	n	n	n	n	n	n
COc1ccc(CC(=O)Nc2ccc(-c3cn4cccc(C)c4n3)cc2)cc1OC	n	n	n	n	n	x
Cc1ccc(S(=O)(=O)NC(=O)C2(C)CCN2C(=O)Cc2ccc(-c3ccccc3)cc2)cc1 (centres undefined)	n	n	x	x	n	x
C=CCC[C@@H](Cc1ccc(F)cc1)C(=O)OCCNC(=O)[C@H](CC=C)CC(=O)NCCO	n	n	x	n	n	x
C=CCNc1nc(C(F)(F)F)nc2c1nnn2Cc1ccccc1Cl	n	n	n	70	n	n
O=S(=O)(NCc1ccncc1)c1ccccc1	n	n	n	n	n	x
COCC1CCN(C(=O)c2cc(COc3ccc4c(c3)CCCC4)on2)C1 (centres undefined)	n	n	n	n	n	x
O=C1CCC[C@H]2C[C@H](NCc3ccc(F)cc3F)CC[C@]23CCCN13	x	x	x	x	n	x
Cc1ccc(CNC(=O)C2CCCN2S(=O)(=O)c2ccc(Cl)cc2)cc1 (centres undefined)	n	n	n	n	n	x
O=C(O)c1cccc(NS(=O)(=O)c2ccc(C3CCCCC3)cc2)c1	x	n	n	n	x	x
COc1ccccc1NC(=O)c1c(C)oc2c1CCCC2	n	n	n	92.7	n	n
NS(=O)(=O)c1ccc(CCNC(=O)c2ccc(Cl)s2)cc1	n	n	n	n	n	x
Nc1c(-c2ccc(Cl)cc2)cnc2c(-c3ccccc3)cnn12	n	n	n	n	n	x
CCOc1ccccc1NC(=O)C1CCCN(S(=O)(=O)c2ccc3c(c2)C(C)(C)C(=O)N3C)C1 (centres undefined)	n	n	n	50	n	n
Cc1ccc(Cl)cc1N1CCN(S(=O)(=O)c2c(C)nc3scc(C)n3c2=O)CC1	n	n	n	n	n	x
CCC[C@@H](/C=C/C(=O)OC(C)(C)C)Sc1ccccc1OC	x	x	x	x	n	x
COc1cc(C(=O)N2CCC(C(=O)Nc3cccc(C(C)=O)c3)CC2)cc(OC)c1OC	n	n	n	94	n	n
